Sampled rows, rich in hits. Any-hit rate of the full collection: about 1.9%.
STEP block – inhibitors of human striatal-enriched phosphatase STEP. P54829. recombinant STEP, OMFP fluorogenic substrate, fluorescence. inhibition, % at 20 µM. 0.25% of 360,000 active;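 active = inhibition at 20 µM, scaled per plate between control wells, above about 37%, limit read from the data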
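Material: STEP (striatal-enriched tyrosine phosphatase) enzyme, cell-free; Compound dosing: 20 µM single dose in 1% DMSO; Technique: fluorescence read at 480 nm ex / 540 nm em; Times: reaction 20 min, ambient temperature; Medium: 50 mM Bis-Tris pH 6.0 with 2.5 mM DTT and 0.005% Tween 20; Also added: OMFP at 25 µM.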
PP5 primary – PP5 (human) phosphatase inhibition; P53041; purified PP5c, OMFP substrate fluorescence; inhibition, % at 6.7 µM; 0.18% of 320,000 active; AID 1987;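 active = inhibition above the campaign's mean inhibition across all tested compounds plus 3 SD, cut at about 9.5% in these data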
LMPTP block – blocks human LMPTP phosphatase. P24666. recombinant LMPTP-A, OMFP fluorogenic substrate, fluorescence intensity. inhibition, % at 20 µM. 0.22% of 360,000 active;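 active = compounds that cut the enzyme signal by at least half of the control window in the single-dose screen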
Target sequence (P24666 whole entry, looked up): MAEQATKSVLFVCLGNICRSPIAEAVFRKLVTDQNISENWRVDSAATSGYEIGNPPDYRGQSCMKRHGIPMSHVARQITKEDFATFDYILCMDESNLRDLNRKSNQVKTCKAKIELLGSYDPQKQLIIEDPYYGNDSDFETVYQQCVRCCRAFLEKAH
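Test system: LMPTP-A phosphatase enzyme. Amount: LMPTP-A at 0.625 nM final in the reaction. Reagent: OMFP substrate, 400 µM final. Times: 50 min at room temperature. Signal: endpoint fluorescence intensity from OMFP dephosphorylation. Read-out basis: % inhibition. Benchmarks: no-enzyme and uninhibited controls.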
PP1 inh – counter-screen for PP5 inhibitors: inhibitors of human PP1-alpha | AID 2235 | purified PP1alpha, OMFP fluorescence | 0.9% of 320,000 active | inhibition, % at 6.7 µM | P62136;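 active = inhibition above the mean inhibition of all tested compounds plus 3 SD, computed separately for each screening campaign, cut at about 15% in these data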
Target sequence (P62136 whole entry, looked up): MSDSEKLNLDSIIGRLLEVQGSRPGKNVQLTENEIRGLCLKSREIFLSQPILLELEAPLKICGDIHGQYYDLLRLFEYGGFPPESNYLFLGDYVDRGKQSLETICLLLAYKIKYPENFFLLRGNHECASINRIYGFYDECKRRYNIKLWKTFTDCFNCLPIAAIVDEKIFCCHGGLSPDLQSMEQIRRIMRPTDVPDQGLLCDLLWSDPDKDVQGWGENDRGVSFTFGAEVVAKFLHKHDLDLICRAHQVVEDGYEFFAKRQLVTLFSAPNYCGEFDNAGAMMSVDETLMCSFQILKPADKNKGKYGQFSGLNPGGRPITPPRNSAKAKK
Scp-1 inhibitor – blocks human Scp-1 phosphatase activity; inhibition, % at 20 µM; Recombinant Scp1, phosphopeptide, malachite green phosphate absorbance; 0.88% of 340,000 active; Q9GZU7;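 active = inhibition above about 50% at 20 µM, limit read from the data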
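Test system: SCP-1 phosphatase catalytic domain, residues 76-261 | Compound dosing: One concentration, 20 µM, with 1.0% DMSO | Schedule: 45 min room-temperature reaction, 5 min colour, 30 min stabiliser | Detection: Absorbance at 630 nm | Read-out basis: % inhibition of SCP-1 phosphate liberation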
A number is an active result.

Screening CCOc1ccc(/C=C/C(=O)c2ccccc2)cc1 returned STEP block inactive, PP5 primary inactive, LMPTP block inactive, PP1 inh inactive and Scp-1 inhibitor inactive.
O=C(Nc1ncn[nH]1)c1ccc(Cl)c(S(=O)(=O)Nc2ccc(Cl)cc2)c1 was read as STEP block inactive, PP5 primary inactive, LMPTP block inactive, PP1 inh 17 and Scp-1 inhibitor inactive.
Screening COc1ccc2c(c1)c(=O)oc1cc(OCC(=O)N3CCCC(C)C3)ccc12 (stereo not drawn) returned STEP block inactive, PP5 primary inactive, LMPTP block inactive, PP1 inh 16 and Scp-1 inhibitor inactive.
For N#Cc1c(NC(=O)CSc2nnc(-c3ccccc3)o2)sc2c1CCCC2 the results were STEP block inactive, PP5 primary inactive, LMPTP block 77, PP1 inh inactive and Scp-1 inhibitor inactive.
N#Cc1cc(Oc2cccc3cccnc23)c(-n2nnc3ccccc32)cc1C#N was read as STEP block inactive, PP5 primary inactive, LMPTP block inactive, PP1 inh 15.8 and Scp-1 inhibitor inactive.
`O=c1[nH]c(C2CCN(S(=O)(=O)/C=C/c3ccccc3)CC2)nc2c1nnn2Cc1ccccc1` gave STEP block inactive, PP5 primary inactive, LMPTP block inactive, PP1 inh 15 and Scp-1 inhibitor inactive.
N#Cc1ccsc1NC(=O)CSc1nncs1 was read as STEP block inactive, LMPTP block inactive and Scp-1 inhibitor inactive.
Screening O=C(O)CCCNC(=O)/C=C/c1ccco1 returned STEP block inactive, PP5 primary inactive, LMPTP block inactive, PP1 inh inactive and Scp-1 inhibitor 72.
Screening CCOC(=O)c1ccc(P(=O)(c2ccccc2)c2ccccc2)cc1 returned STEP block inactive, PP5 primary inactive, LMPTP block inactive, PP1 inh inactive and Scp-1 inhibitor inactive.
Screening O=C1C2CC=C(Cl)CC2C(=O)N1CCCCCCN1C(=O)C2CC=C(Cl)CC2C1=O (stereo not drawn) returned STEP block inactive, PP5 primary inactive, LMPTP block inactive, PP1 inh inactive and Scp-1 inhibitor 71.0.
Screening O=C(N/N=C/c1cc([N+](=O)[O-])ccc1O)c1ccc(COc2ccc3c(c2)CCC3)o1 returned STEP block 90.3, LMPTP block 68.7 and Scp-1 inhibitor 80.8.
For CN(C)c1ccc(/C=N/NC(=O)c2cc(-c3ccc4c(c3)OCO4)n[nH]2)cc1 the results were STEP block inactive, PP5 primary inactive, LMPTP block inactive, PP1 inh inactive and Scp-1 inhibitor inactive.
For COc1cc(C(=O)NNC(=O)c2cc(=O)[nH]c3ccccc23)cc(OC)c1OC the results were STEP block inactive, PP5 primary inactive, LMPTP block inactive, PP1 inh inactive and Scp-1 inhibitor inactive.
For O=C(COc1ccccc1Cl)Nc1cc(NC(=O)COc2ccccc2Cl)cc(C(=O)O)c1 the results were STEP block inactive, LMPTP block inactive and Scp-1 inhibitor 73.4.
Screening CC1Cc2ccccc2N1C(=S)NC(=O)C1(C)CC1(Cl)Cl (stereo not drawn) returned STEP block inactive, PP5 primary inactive, LMPTP block inactive, PP1 inh inactive and Scp-1 inhibitor 50.1.
For CC1(C)CC(=O)C(C2=NC3(CCCCCC3)Cc3ccccc32)=C(O)C1 the results were STEP block inactive, PP5 primary inactive, LMPTP block inactive, PP1 inh inactive and Scp-1 inhibitor inactive.
`CCOC(=O)N1CCN(S(=O)(=O)c2ccc(C(=O)NNc3nc4ccc(Cl)cc4s3)cc2)CC1` gave STEP block inactive, PP5 primary inactive, LMPTP block inactive, PP1 inh 16 and Scp-1 inhibitor inactive.
`COc1ccc2c(c1)c(=O)oc1cc(OCC(=O)N3CCC(C)CC3)ccc12` gave STEP block inactive, PP5 primary inactive, LMPTP block inactive, PP1 inh inactive and Scp-1 inhibitor 77.
`O=C(CSc1nc2ccccc2c(=O)n1-c1ccc(F)cc1F)NC1CC1` gave STEP block inactive and LMPTP block inactive.
N=C1S/C(=C\c2cccc3ccccc23)C(=O)N1c1ccc(F)cc1 was read as STEP block inactive, PP5 primary inactive, LMPTP block inactive, PP1 inh 17.2 and Scp-1 inhibitor inactive.
For COc1ccccc1C(=O)Nc1ccc(OC(C)C(=O)N2CCOCC2)cc1 (stereo not drawn) the results were STEP block inactive, PP5 primary inactive, LMPTP block inactive, PP1 inh inactive and Scp-1 inhibitor inactive.
`O=[N+]([O-])c1ccc(Nc2c3ccccc3nc3ccccc23)cc1` gave STEP block inactive, LMPTP block inactive and Scp-1 inhibitor inactive.
Screening Clc1ccc(NCc2nncn2-c2ccccc2)cc1 returned STEP block inactive, PP5 primary inactive, LMPTP block inactive, PP1 inh inactive and Scp-1 inhibitor inactive.
`Cc1c(C(=O)Nc2ccc3c(c2)OCCO3)cnn1C` gave STEP block inactive, PP5 primary inactive, LMPTP block inactive, PP1 inh inactive and Scp-1 inhibitor inactive.
For O=C1C(=O)c2cccnc2-c2ncccc21 the results were STEP block inactive and LMPTP block 55.8.
Screening CC(C(=O)NCCC1=CCCCC1)c1ccc([N+](=O)[O-])cc1 (stereo not drawn) returned STEP block inactive, PP5 primary inactive, LMPTP block inactive, PP1 inh inactive and Scp-1 inhibitor inactive.
Cc1ccc(Cn2ccsc2=NC(=O)COC(=O)c2ccc(O)cc2O)cc1 was read as STEP block inactive, PP5 primary inactive, LMPTP block inactive, PP1 inh inactive and Scp-1 inhibitor inactive.
For CCC1CCCCN1CCCNC(=O)CC1Oc2ccc(C)cc2NC1=O (stereo not drawn) the results were STEP block inactive, PP5 primary inactive, LMPTP block inactive, PP1 inh inactive and Scp-1 inhibitor inactive.
NNC(=O)c1cc2c(N3CCC(Cc4ccccc4)CC3)ncnc2s1 was read as STEP block inactive, PP5 primary inactive, LMPTP block inactive, PP1 inh 15.9 and Scp-1 inhibitor inactive.
Screening COc1cccc(C2/C(=C(/O)c3ccc(C)cc3)C(=O)C(=O)N2Cc2ccco2)c1 (stereo not drawn) returned STEP block inactive, PP5 primary inactive, LMPTP block inactive, PP1 inh 16 and Scp-1 inhibitor inactive.
For COc1ccc(N=C2NC(=O)/C(=C/c3ccc(O)c(OC)c3)S2)cc1 the results were STEP block inactive, PP5 primary inactive, LMPTP block inactive, PP1 inh inactive and Scp-1 inhibitor inactive.
Cc1ccc(-c2cc(-c3ccco3)c(C#N)c(=O)[nH]2)cc1 was read as STEP block inactive, PP5 primary inactive, LMPTP block 49, PP1 inh inactive and Scp-1 inhibitor inactive.

Screening data: PubChem, several laboratories
